Screening data deposited in PubChem by Johns Hopkins Ion Channel Center.
TRPC6 activator: activates the mouse TRPC6 cation channel. B-score at 10 µM. Q61143. AID 2550. HEK293-TRPC6 membrane potential dye fluorescence; stronger effect = higher value. 0.13% of 310,000 active;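 active = B-score of the integrated fluorescence ratio above library mean plus 3 SD, and starting fluorescence ratio within library mean plus 5 SD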;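 also: higher score means more depolarization so channel activation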
Target sequence (Q61143 whole entry, looked up): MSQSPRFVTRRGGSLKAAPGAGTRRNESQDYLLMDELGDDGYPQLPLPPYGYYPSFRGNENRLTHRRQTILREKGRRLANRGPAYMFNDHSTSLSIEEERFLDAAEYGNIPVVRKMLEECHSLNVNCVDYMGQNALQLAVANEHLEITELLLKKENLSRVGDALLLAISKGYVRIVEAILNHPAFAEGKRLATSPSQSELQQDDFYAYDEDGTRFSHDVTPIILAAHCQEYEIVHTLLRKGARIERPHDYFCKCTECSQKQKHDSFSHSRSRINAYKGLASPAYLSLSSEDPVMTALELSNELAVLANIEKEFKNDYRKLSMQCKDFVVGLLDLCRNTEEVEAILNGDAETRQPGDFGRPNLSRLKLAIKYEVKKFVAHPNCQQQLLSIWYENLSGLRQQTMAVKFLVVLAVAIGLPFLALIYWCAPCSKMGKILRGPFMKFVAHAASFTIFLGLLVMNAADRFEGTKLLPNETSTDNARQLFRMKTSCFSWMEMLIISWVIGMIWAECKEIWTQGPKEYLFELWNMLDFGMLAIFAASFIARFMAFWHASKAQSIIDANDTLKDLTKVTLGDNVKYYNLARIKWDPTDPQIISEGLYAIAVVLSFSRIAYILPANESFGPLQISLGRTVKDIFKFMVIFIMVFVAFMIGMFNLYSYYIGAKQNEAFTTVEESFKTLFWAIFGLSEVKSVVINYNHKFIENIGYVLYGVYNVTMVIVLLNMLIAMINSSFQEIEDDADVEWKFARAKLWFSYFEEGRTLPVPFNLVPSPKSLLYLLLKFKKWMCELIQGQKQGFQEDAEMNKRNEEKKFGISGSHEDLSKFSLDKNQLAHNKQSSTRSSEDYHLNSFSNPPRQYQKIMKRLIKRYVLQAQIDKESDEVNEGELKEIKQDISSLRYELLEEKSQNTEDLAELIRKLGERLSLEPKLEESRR
TRPC4 PAM: allosterically enhances the mouse TRPC4 cation channel; Q9QUQ5; HEK293 TRPC4beta/mu-opioid, DAMGO EC20, Fluo-4 Ca2+ flux; stronger effect = higher value; B-score at 10 µM; 0.42% of 310,000 active; AID 2227;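 active = B-score of calcium response area above 5 SD of library B-scores, with initial fluorescence ratio within 5 SD of library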;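 also: B-score of integrated fluorescence ratio over time as area under calcium response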
TRPC4 inh: inhibitors of mouse TRPC4 channel; Q9QUQ5; HEK293 TRPC4beta/mu-opioid, DAMGO-evoked Fluo4 calcium flux; stronger effect = lower value; B-score at 10 µM; 0.39% of 300,000 active;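 active = B-score over 3 SD under the library average, no early fluorescence shift, positive overall ratio signal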
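Test system – stable TRPC4beta/mu-opioid receptor HEK293 cells · Probe or stimulus – DAMGO, a submaximal dose followed by a maximal one · Dosing – one concentration per compound · Signal – Fluo4 calcium fluorescence by kinetic imaging, 5 s 1 Hz baseline · Evaluation – per-well B score of integrated baseline-normalized Fluo4 ratio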
TRPC6 inh: blocks the mouse TRPC6 cation channel; Q61143; HEK293-TRPC6, membrane potential dye, ACh-evoked depolarization; stronger effect = lower value; B-score at 10 µM; 1.1% of 310,000 active; AID 2553;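 active = B-score under library mean minus 3 SD, initial fluorescence not abnormally high, positive integrated signal ratio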;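 also: B-score derived from integrated fluorescence ratio over the kinetic read; more negative B-score means stronger inhibition of depolarization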
TRPC4 act: TRPC4 (mouse) channel activation | HEK293 TRPC4beta/mu-opioid, Fluo4 calcium fluorescence; stronger effect = higher value | B-score at 10 µM | 0.49% of 310,000 active | AID 2237;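 active = B-score above 5 SD of library B-scores, and initial fluorescence ratio not above library mean plus 5 SD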;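 also: positive B-score marks a calcium rise read as TRPC4 activation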
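Assay system – TRPC4beta and mu-opioid receptor HEK293 stable cells · Measured by – Fluo4 fluorescence, kinetic · Schedule – dye loading 45 min room temperature, 110 s kinetic read · Read-out – B-scored integrated calcium fluorescence ratio · Controls – buffer and maximal DAMGO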
TRPC4 spec 2: second check of whether TRPC6 inhibitors also affect mouse TRPC4 | shares compounds with TRPC6 inh | HEK293 TRPC4/MOR, membrane potential dye fluorescence; channel activated by saturating DAMGO dose | inhibition, % at 10 µM | 42% of 920 active | AID 2776;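 active = compounds whose fluorescence signal differed from control wells by over 3 SD, either direction, in both duplicate plates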
TRPC4 spec: selectivity of TRPC6 inhibitors: effect on mouse TRPC4. shares compounds with TRPC6 inh. AID 2777. 61% of 920 active. HEK293 TRPC4/mu-opioid, membrane potential fluorescence. activity change, negative = inhibition, % at 10 µM;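 active = rise or fall in signal beyond 3 SD of buffer-only wells in both replicate plates, either sign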;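 also: integrated kinetic ratio of fluorescence range over baseline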
HEK293 MPD ctr 2-1: second counter-screen for TRPC6 inhibitors: parental HEK293 cells | AID 2779 | parental HEK293 membrane potential dye fluorescence; maximal acetylcholine challenge after compound addition | shares compounds with TRPC6 inh | 31% of 920 active | signal change vs control, % at 10 µM;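 active = membrane potential signal moving either way by over 3 SD of the maximum-effect control, in both duplicate plates, meaning non-specific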
HEK293 MPD ctr-1: parental HEK293 nonspecific activity of TRPC6 inhibitors; parental HEK293 membrane potential dye fluorescence; shares compounds with TRPC6 inh; 60% of 920 active; AID 2780; membrane potential signal change, % at 10 µM;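 active = membrane potential signal shifting up or down by more than 3 SD of buffer-only wells, on both duplicate plates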
HEK293 MPD ctr-2: parental HEK293 nonspecific activity of TRPC6 modulators. membrane potential dye fluorescence. 51% of 2,400 active. AID 488924. shares compounds with TRPC6 inh. membrane potential signal change, % at 10 µM;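 active = membrane potential signal moves up or down beyond 5 SD from buffer-only wells, on both duplicate plates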
HEK293 MPD ctr 2-2: parental HEK293 nonspecific activity of TRPC6 modulators, second screen; 14% of 2,400 active; inhibition, % at 10 µM; shares compounds with TRPC6 inh; membrane potential dye fluorescence; after compound, maximal acetylcholine stimulation;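 active = membrane potential signal drops by more than 5 SD from the mean control signal, in both duplicate plates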;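 also: plate controls were acetylcholine ECmax control wells for no effect and buffer only wells for full effect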
TRPC4 ctr mod: selectivity of TRPC6 modulators against mouse TRPC4; shares compounds with TRPC6 inh; HEK293 TRPC4/mu-opioid, membrane potential fluorescence; percent change from control (negative = decrease, positive = increase), % at 10 µM; 69% of 2,400 active; AID 488927;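 active = membrane potential signal moved up or down beyond 5 SD of buffer control wells, in both duplicate plates, actives on both sides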;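 also: plate controls were assay buffer wells for no effect and DAMGO maximal-effect wells for full effect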
TRPC4 ctr inh 2: mouse TRPC4 off-target activity of TRPC6 modulators, second screen; HEK293 TRPC4/mu-opioid, membrane potential dye fluorescence; stimulated with maximal-effect DAMGO; inhibition, % at 10 µM; shares compounds with TRPC6 inh; AID 488928; 55% of 2,400 active;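 active = drop in membrane potential signal beyond 5 SD of the control wells in both duplicate plates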;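 also: TRPC4 counter screen for TRPC6 hits run under conditions tuned for TRPC6 not TRPC4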
TRPC6 inh conf: mouse TRPC6 inhibitor confirmation. shares compounds with TRPC6 inh. HEK293-TRPC6, membrane potential dye, ACh-evoked depolarization. inhibition, % at 10 µM. 43% of 3,300 active. AID 488960;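 active = fluorescence ratio falls more than 5 SD below the full-stimulation control mean, in both duplicate runs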;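 also: integrated fluorescence ratio of peak minus minimum over baseline after agonist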
TRPC6 act conf: mouse TRPC6 activator confirmation; shares compounds with TRPC6 inh; HEK293-TRPC6 membrane potential dye fluorescence, FDSS; activation, % at 10 µM; 11% of 2,800 active;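 active = ratio signal rise beyond 5 SD above unstimulated control wells' mean, seen in both duplicate runs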;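 also: plate controls were buffer EC0 wells for no effect and acetylcholine ECmax response for full effect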
Active calls of the source: *; i = inactive; . = not tested or not shown; ! = repeats disagree. Hits are enriched below; roughly 2.3% of the tested compounds scored in any of these assays.

SMILES	TRPC6 activator	TRPC4 PAM	TRPC4 inh	TRPC6 inh	TRPC4 act	HEK293 MPD ctr-2	HEK293 MPD ctr 2-2	TRPC4 ctr mod	TRPC4 ctr inh 2	TRPC6 inh conf	TRPC6 act conf	others
CC(=O)NCCc1nc2ccccc2n1Cc1cc(C)ccc1C	i	i	i	-5.1*	i	i	i	17%*	i	i	i
CC[n+]1c(/C=C/Nc2ccccc2)oc2ccc(OC)cc21	i	i	-7*	-5.5*	i	-74%*	i	-24%*	i	46%*	i
CN1CCN(C(=O)/C(=C\c2cccnc2)NC(=O)c2cccc(Br)c2)CC1	i	i	i	i	i	.	.	.	.	.	.
Cc1cc(C)n(C(=O)CNC(=O)c2cccc(Br)c2)n1	i	i	i	-5.8*	i	i	i	i	i	i	i
N#Cc1nc(/C=C/c2ccccc2)oc1NCCCN1CCOCC1	i	i	i	-7.1*	i	.	.	.	.	i	i	TRPC4 spec 2=i;TRPC4 spec=i;HEK293 MPD ctr 2-1=i;HEK293 MPD ctr-1=i
CCc1occc(=O)c1Oc1cc(NN2CCCCC2)c([N+](=O)[O-])cc1[N+](=O)[O-]	i	i	i	-7.4*	i	.	.	.	.	i	i	TRPC4 spec 2=i;TRPC4 spec=i;HEK293 MPD ctr 2-1=i;HEK293 MPD ctr-1=i
CCCCSc1nc(O)c(Cc2ccccc2)c(=O)[nH]1	i	i	i	i	i	.	.	.	.	.	.
Cc1onc(-c2c(F)cccc2Cl)c1C(=O)O/N=C(\N)c1ccc([N+](=O)[O-])o1	i	i	i	i	i	.	.	.	.	.	.
CCOc1ccc(NC(=O)Nc2c(C)n(C)n(-c3ccccc3)c2=O)cc1	i	i	i	i	i	.	.	.	.	.	.
Cc1ccc(C(=O)C[n+]2cc(-c3ccc(C)cc3)n3c2CCCCC3)cc1	12*	i	i	-5.4*	i	265%*	i	48%*	42%*	51%*	90%*
CN(C)CCCOC(=O)C1c2ccccc2Oc2ccccc21	i	i	i	-8.5*	i	.	.	.	.	63%*	.	TRPC4 spec 2=i;TRPC4 spec=7.3%*;HEK293 MPD ctr 2-1=28%*;HEK293 MPD ctr-1=7.4%*
CC1CN(C(=O)CSc2nnc(-c3ccc(Cl)cc3)n2C)CC(C)O1 (stereo not given)	i	i	i	-5.2*	i	i	i	i	i	i	i
CCOc1ccc(CCNC(=O)C(C)N2C(=O)CC(C)(C)Sc3ccccc32)cc1 (stereo not given)	i	i	i	i	i	.	.	.	.	.	.
c1ccc(-n2cccc2CNC2CCCCC2)cc1	i	i	i	-6.9*	i	.	.	.	.	i	.	TRPC4 spec 2=i;TRPC4 spec=i;HEK293 MPD ctr 2-1=i;HEK293 MPD ctr-1=i
CCOC(=O)N1CCC(N2Cc3cccc(C(=O)NCc4ccc5c(c4)OCO5)c3C2=O)CC1	i	i	i	i	i	.	.	.	.	.	.
CCOC(=O)C1(Cc2cccc(Cl)c2)CCCN(C(=O)c2cc(C(C)C)nn2C)C1 (stereo not given)	i	i	i	i	i	.	.	.	.	.	.
N=c1c(C(=O)NCc2ccc(F)cc2)cc2c(=O)n3ccccc3nc2n1Cc1cccnc1	i	i	i	-5.8*	i	i	i	-34%*	i	52%*	i
CN(C)CCCNCC(=O)NN(c1ccccc1)c1ccccc1	i	i	i	i	i	.	.	.	.	.	.
CN(C(=O)c1ccc(OC2CCN(CCc3ccccc3)CC2)cc1)C1CCOCC1	i	i	i	i	i	.	.	.	.	.	.
CCN(CC)c1ccc(S(=O)(=O)N(CC)CC)cc1NC(=O)C1CCCC1	21*	i	i	-14*	i	182%*	i	34%*	36%*	116%*	162%*
CCCC(=O)Nc1cc(C)c2c(=O)oc3ccccc3c2n1	i	i	i	i	i	.	.	.	.	.	.
CC(=O)N/N=C/c1ccc(OCCOc2ccc(Br)cc2)cc1	i	i	i	i	i	.	.	.	.	.	.
COc1ccc(C(CNC(=O)c2ccc(Cl)c(NC(=O)c3cccs3)c2)N2CCCC2)cc1 (stereo not given)	i	i	i	-6*	i	106%*	i	i	64%*	42%*	.
N/C(=N\OC(=O)C1CCCCC1)c1ccc(Cl)cc1	i	i	i	i	i	.	.	.	.	.	.
CN(CC(=O)Nc1c(Cl)cccc1Cl)C(=O)C1=COCCO1	i	i	i	i	i	.	.	.	.	.	.
SMILES	TRPC6 activator	TRPC4 PAM	TRPC4 inh	TRPC6 inh	TRPC4 act	HEK293 MPD ctr-2	HEK293 MPD ctr 2-2	TRPC4 ctr mod	TRPC4 ctr inh 2	TRPC6 inh conf	TRPC6 act conf	others
COc1cccc(Nc2nc(NCC3CCCO3)c3ccccc3n2)c1 (stereo not given)	i	i	i	-11*	i	i	i	-22%*	74%*	58%*	i
Cc1cccc(NC(=S)N(CCCN(C)C)Cc2cc3cc4c(cc3[nH]c2=O)OCO4)c1	i	i	i	i	i	.	.	.	.	.	.
COc1ccc(-n2nc(C(=O)c3cccs3)cc(-c3nc4ccccc4[nH]3)c2=N)cc1	i	i	i	-9.7*	i	.	.	.	.	61%*	i	TRPC4 spec 2=46%*;TRPC4 spec=-22%*;HEK293 MPD ctr 2-1=37%*;HEK293 MPD ctr-1=-238%*
CC(=O)N1CCN(C2=Nc3cccc4cccc2c34)CC1	i	i	i	-8.1*	i	-226%*	i	-97%*	48%*	57%*	i
Cc1cc(C(=O)N/N=C/c2cc(N=Nc3ccccc3)ccc2O)n[nH]1	i	i	i	-5.9*	i	i	i	i	i	i	i
CCOc1ccc(S(=O)(=O)N(C)c2ccc(OCC(=O)N3c4ccc(C)cc4C4CN(C)CCC43)cc2)cc1 (stereo not given)	i	i	i	i	i	.	.	.	.	.	.
